# Rows were chosen to be rich in hits. Some 6.8% of all compounds tested hit in one or more screens of this group.
# HSF1 inhib: HSF1 inhibition | NIH3T3-HGL HSE-luciferase, MG132-induced, luminescence 8 h; stronger effect = lower value | activity change, negative = inhibition, % at 7.5 µM (by protocol) | 300,000 compounds, 0.77% hits | AID 2098;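 active means more than half of replicate wells show activity change below -50%, luminescence cut by over half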;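 further: luciferase reports HSF-1 transcriptional activity via heat shock element; 0% = median of DMSO wells and -100% = zero luminescence signal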
# AI-2 QS mod: modulates the Vibrio harveyi AI-2 quorum sensing system. AID 2094. Vibrio harveyi JMH597 AI-2 luminescence/OD600 ratio, 9 h; stronger effect = lower value; strain lacks LuxN and CqsS sensors; 0 = neutral-control median. activity change, % at 7.5 µM. 300,000 compounds, 0.4% hits; in the data active means activity change below about -75%, passing the limit was not always enough;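 further: luminescence divided by OD600 gain over 9 h not by final OD600 alone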
# ALR H2O2 inh: inhibitors of human sulfhydryl oxidase ALR; P55789; purified ALR, DTT oxidation, H2O2 HRP-luminol luminescence; inhibition, % (test concentration not listed); 290,000 compounds, 3.8% hits; AID 485317;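 active means mean replicate inhibition above about 79%, with every replicate also reaching it, limit read from the data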
# Target sequence (P55789 whole entry, looked up): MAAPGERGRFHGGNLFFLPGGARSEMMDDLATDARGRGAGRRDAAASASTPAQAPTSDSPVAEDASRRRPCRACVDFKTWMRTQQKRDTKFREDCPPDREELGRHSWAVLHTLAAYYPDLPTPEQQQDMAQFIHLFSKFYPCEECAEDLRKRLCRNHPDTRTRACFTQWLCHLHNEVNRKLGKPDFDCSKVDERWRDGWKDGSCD
# HSF1 activator: increases HSF-1 driven luciferase reporter signal. 300,000 compounds, 1.7% hits. NIH3T3-HGL HSF-1 luciferase reporter, MG132, 8 h; 100% = twice DMSO control signal. AID 504408. activation, % at 9 µM;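 active means mean replicate activation of at least 50% with a set share of replicates each reaching 50%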;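 further: 0% = median of the neutral control wells and 100% = twice that signal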
# PHOSPHO1 block: blocks human PHOSPHO1 phosphatase activity | recombinant PHOSPHO1, absorbance phosphatase assay | inhibition, % at 13.3 µM | 290,000 compounds, 1.1% hits | AID 1565; in the data active means inhibition above about 60%
# Target sequence (Q8TCT1 whole entry, looked up): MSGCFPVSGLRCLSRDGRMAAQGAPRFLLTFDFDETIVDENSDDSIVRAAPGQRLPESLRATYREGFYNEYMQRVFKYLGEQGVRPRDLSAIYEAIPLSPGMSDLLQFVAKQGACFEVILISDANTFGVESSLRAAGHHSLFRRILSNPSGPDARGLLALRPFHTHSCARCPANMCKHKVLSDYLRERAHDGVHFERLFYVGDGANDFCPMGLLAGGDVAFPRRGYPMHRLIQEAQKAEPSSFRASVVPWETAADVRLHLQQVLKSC
# core dimer inh: HCV core protein dimerization inhibition; 300,000 compounds, 0.33% hits; TR-FRET GST/Flag-core106 dimerization, 1536-well; AID 1899; inhibition, % at 5 µM;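 active means inhibition above the mean of all tested compounds plus 3 SD, set per screening campaign, cut at about 45% in these data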
#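 assay system = GST-tagged and Flag-tagged HCV core protein residues 1-106 | controls = unlabelled core106 and no-GST-core106 wells | incubation = compound-protein-antibody incubation 4 h at 22.5 °C | probe or stimulus = Eu donor and XL665 acceptor anti-tag antibodies | read-out = % inhibition based on acceptor/donor emission ratio | signal = TR-FRET 671 and 617 nm emission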
# * = called active by the depositor; ? = inconclusive; . = not tested or not shown.
SMILES,HSF1 inhib,AI-2 QS mod,ALR H2O2 inh,HSF1 activator,PHOSPHO1 block,core dimer inh
Nc1cccc(C2=Nc3cccc4cccc(c34)N2)c1,-3.7,18.0,-32.9,-3.9,-18.2,72.1*
CC1(C)C(=O)OC(c2c3ccccc3cc3ccccc23)C(C)(C)C1=O (configuration not stated),4.4,22.5,-19.5,14.8,-4.4,3.4
Cc1ccc(S(=O)(=O)NCCC(=O)NCc2ccco2)cc1,-5.6,19.5,3.0,-4.1,4.7,-5.2
O=C(CSc1cccc2cccnc12)Nc1ccccc1F,3.5,19.7,-9.7,9.6,27.3,4.2
NS(=O)(=O)c1ccc(CCNC(=O)C(=O)NCC2OCCN2S(=O)(=O)c2ccc(Cl)cc2)cc1 (configuration not stated),0.6,16.6,-5.0,1.1,-0.5,12.7
CN(C)c1cccc(C(=O)NCc2ccccc2)c1,-5.3,-5.2,96.5*,-14.1,39.9,-4.2
CC(C)c1ccc(C2/C(=C(/O)c3ccc(F)cc3)C(=O)C(=O)N2CCCN2CCOCC2)cc1 (configuration not stated),2.6,-1.6,49.4,13.8,24.3,0.3
COc1ccc(C)cc1N1C(=N)/C(=C2/Nc3ccccc3S2)C(c2ccccc2)C1=O (configuration not stated),.,.,.,.,-13.9,12.6
Cc1ccc[n+](-c2nc([O-])sc2/C=N/Nc2ccc([N+](=O)[O-])cc2)c1,-10.1,1.6,91.9*,-1.6,-175.8,-14.2
COc1ccc(C(=O)N/N=C(\C)c2ccc3c(c2)C2C=CCC2C(c2ccccc2)N3)cc1 (configuration not stated),.,.,13.3,.,3.0,67.1*
Cc1c(C(=O)N2CCCCCC2)c(S(=O)(=O)Nc2ccc(F)cc2)c(C)n1C,9.3,19.3,-7.0,15.2,11.9,-7.2
CC1CC(C)(C)OC(C[N+]2(C)CCCCC2)O1 (configuration not stated),-4.2,3.1,-26.5,-3.9,-18.3,2.9
CC(=O)Nc1ccc(NC(=O)CSCc2ccccc2Cl)cc1,-4.8,22.3,?,-10.7,.,-1.2
O=C(O)CSCC(=O)Nc1cc(C(F)(F)F)ccc1Cl,-3.8,-0.6,-16.3,2.5,3.3,0.3
COc1ccccc1C(=O)NCCC(=O)N1CCN(c2ccccc2O)CC1,1.0,-2.3,90.8*,5.5,.,-5.7
CN(C)c1ccc(C(O)P(=O)(OC2CCCCC2)OC2CCCCC2)cc1 (configuration not stated),0.8,.,96.8*,12.3,7.5,0.1
CCCc1nnc(SCC(=O)Nc2ccc(OCC)cc2)n1N,1.9,15.8,98.4*,15.4,-13.6,-4.8
O=C(NNC(=O)c1cc(-c2ccc(Cl)c(Cl)c2)nc2ccccc12)Nc1ccccc1,42.8,-3.8,-8.3,55.7*,19.1,9.7
O=C(NCc1ccncc1)C(=O)NCC(c1ccco1)N1CCN(c2ccc(F)cc2)CC1 (configuration not stated),5.6,-7.4,94.2*,14.2,-4.0,-1.7
CCN1CCN(C(c2ccc(C(F)(F)F)cc2)c2ccc3cccnc3c2O)CC1 (configuration not stated),22.8,-119.3*,21.6,42.6,-102.1,-14.6
Cc1cccc(C(=O)O[C@@H]2[C@H](Cc3ccccc3)NS(=O)(=O)[C@H]3C[C@@H]4C=C[C@]23O4)c1,.,.,-2.1,.,.,.
OCCc1ccc(O)cc1,.,.,22.3,.,.,-7.2
Nc1ccc(Oc2ccc(Br)cc2)cc1,-15.0,28.0,31.5,-19.8,6.6,-3.3
Cc1ccc(S(=O)(=O)N2CCCCC2)cc1NC(=O)Cn1c(=O)cnc2ccccc21,7.7,12.8,-1.0,6.5,60.0*,2.2
CC(C)NC(=O)/C(C#N)=C/c1cccc(NC(=O)c2ccccc2Cl)c1,-8.8,34.0,47.4,-7.1,6.3,1.8
SMILES,HSF1 inhib,AI-2 QS mod,ALR H2O2 inh,HSF1 activator,PHOSPHO1 block,core dimer inh
CCCc1cc(=O)[nH]c(SCC(=O)c2ccc3c(c2)NC(=O)CO3)n1,-0.2,19.7,97.0*,-11.1,28.1,-2.6
CC(C)NCC(O)c1cc(O)cc(O)c1 (configuration not stated),3.4,7.9,.,-18.0,8.5,-5.3
COc1ccccc1C(=O)Nc1nc2cc3c(cc2s1)OCO3,26.9,9.3,-2.2,54.0*,32.1,15.2
CN(CC(=O)Nc1ccc(Cl)cc1)CC(=O)Nc1cccc(Br)c1,5.3,.,-10.3,12.9,-15.8,-0.2
O=C(C1CCC(=O)N(C2CCCC2)C1)N1CCN(Cc2cccc(F)c2)CC1 (configuration not stated),2.2,2.3,-7.6,-11.2,75.1*,-16.4
O=c1oc(-c2ccccc2)nc2sc3c(c12)CCC3,-3.0,9.7,51.7,-27.2,-10.6,58.6*
C=CCn1sc(N)c(C(=O)OCC)c1=S,2.4,2.8,99.2*,-3.9,1.8,-0.5
CC(OC(=O)CCN1C(=O)C2CC=CCC2C1=O)C(=O)c1ccc(F)cc1 (configuration not stated),.,.,-4.4,.,.,.
CCOc1ccc(NC(=O)c2ccco2)c([N+](=O)[O-])c1,24.3,29.4,-22.7,54.4*,-9.3,-2.8
Nc1ccc(C(=O)N/N=C/c2cn(Cc3ccccc3)c3ccccc23)cc1,2.6,33.8,-1.0,7.3,16.2,.
O=C(CN1CCc2ccccc2C1)Nc1ccc(OC(F)(F)F)cc1,1.7,2.1,-3.8,10.6,-5.7,0.9
Cc1csc(=N)n1-c1ccc(Cl)cc1,16.8,10.2,96.3*,22.7,3.6,-3.8
O=C(CC(=O)NC1CCCCC1)N/N=C/c1ccccc1[N+](=O)[O-],7.4,5.2,.,21.1,39.1,-0.3
CCOc1ccc(-c2nc(CSCC(=O)NC3CC3)c(C)o2)cc1,-84.5*,8.1,98.6*,-85.3,-19.6,-1.0
CCc1c(C)nc(SCC(=O)Nc2cccc(Br)c2)[nH]c1=O,21.5,40.6,-2.1,57.1*,-48.4,0.2
CC1CC(=O)Nc2ccccc2N1C(=O)COc1cc(Cl)ccc1Cl (configuration not stated),.,.,0.3,.,.,.
CC1C/C(=N\NC(=S)NCc2ccccc2)CC(C)(C)C1 (configuration not stated),-5.0,5.3,36.0,-10.0,75.5*,-1.5
CN(C)C(=O)OCc1c(-c2ccccc2)ncc2ccccc12,.,.,13.0,.,.,.
Cn1ccc(C(=O)N/N=C/c2ccncc2)n1,34.9,3.1,.,78.2*,.,.
O=C(N/N=C/c1cc(Br)ccc1O)c1ccncc1,0.7,-94.1*,.,-3.6,23.9,-2.6
COc1ccc(C(CNC(=O)C(C)Oc2ccc(Br)cc2)N2CCCC2)cc1 (configuration not stated),2.9,-6.2,.,-1.6,.,-5.6
COC(=O)Cc1[nH]nc2c1C(c1ccc(O)c(OC)c1)C(C#N)=C(N)O2 (configuration not stated),-6.6,10.6,98.7*,-0.1,34.7,2.9

# From PubChem
